This is an account of results in ChEMBL document CHEMBL1126880, “3-Acyl-4-hydroxyquinolin-2(1H)-ones. Systemically active anticonvulsants acting by antagonism at the glycine site of the N-methyl-D-aspartate receptor complex” (J Med Chem, 1993).

Experiment [1] concerns the target Glutamate NMDA receptor. The experiment is described as follows: Binding affinity towards NMDA receptor to displace [3H]-L-689,560 from rat cortical membranes.
Experiment [2] has as its system Mus musculus. The experiment is described as follows: Effective dose of compound required to protect audiogenic seizure in DBA/2 mice administered ip. Format: functional. In a few lines: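 DBA/2 mice received compound intraperitoneally 30 min before audiogenic seizure induction. Protection was reported as an ED50 or as number protected/number tested at a single dose.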

The species entered for experiment [3] is Rattus norvegicus. The experiment is described as follows: Antagonistic activity against NMDA-induced response in rat cortical slice. Format: functional. In a few lines: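 Rat cortical slices were challenged with NMDA, with and without antagonist. Apparent Kb was calculated from the rightward shift of the NMDA concentration-response curve. Values are means of at least three experiments, with maximum variance (geometric mean) of 15%.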

A value given as a limit tells only on which side of the number the result lay.

`COC(=O)c1c(O)c2ccc(Cl)cc2[nH]c1=O` came in with an IC50 in experiment [1] of 6.4 µM.

Compound `O=C(OCCc1ccccc1O)c1c(O)nc2cc(Cl)ccc2c1O` had an IC50 in experiment [1] of 7.12 µM.

`CCOC(=O)C1Oc2ccc(Cl)cc2NC1=O` (stereo not drawn): the IC50 in experiment [1] was above 100 µM.

Regarding `CONC(=O)c1c(O)nc2cc(Cl)ccc2c1O`, the IC50 in experiment [1] amounted to 3.09 µM.

`O=C(c1c(O)nc2cc(Cl)ccc2c1O)C1CC1` registered an ED50 in experiment [2] of 4.1 mg/kg. The compound further had a Kb in experiment [3] of 3.39 µM.

Regarding `CCOC(=O)c1c(O)nc2cc([N+](=O)[O-])c([N+](=O)[O-])cc2c1O`, in experiment [1], the IC50 turned out to be 10.5 µM. That is a double-digit micromolar value.

With `O=C(OCCc1cccc(O)c1)c1c(O)nc2cc(Cl)ccc2c1O`, the IC50 in experiment [1] amounted to 1.82 µM.

Regarding `COC(=O)C1C(=O)Nc2cc(Cl)ccc21` (stereo not drawn), in experiment [1], the IC50 is above 100 µM. The compound also registered a Kb in experiment [3] of 441 µM.

In turn, `CCOC(=O)C1C(=O)Nc2cc(Cl)ccc2C1=O` (stereo not drawn) registered an IC50 in experiment [1] of 16.7 µM. In experiment [3], the Kb worked out at 65.4 µM.

As to `O=C(OCC#Cc1cccc(O)c1)c1c(O)c2ccc(Cl)cc2[nH]c1=O`, in experiment [1], the 50% inhibitory concentration (IC50) amounted to 0.17 µM.

For `O=C(NO)c1c(O)nc2cc(Cl)ccc2c1O`, the IC50 in experiment [1] stood at 6.32 µM.

With `O=C(OCCCCc1cccc(O)c1)c1c(O)nc2cc(Cl)ccc2c1O`, in experiment [1], the half-maximal inhibitory concentration (IC50) worked out at 2.62 µM.

As for `O=C(OCCc1ccccn1)c1c(O)nc2cc(Cl)ccc2c1O`, the 50% inhibitory concentration (IC50) in experiment [1] stood at 27.5 µM. This IC50 lies about 10-fold higher than the previous one.

In experiment [1], `CCOC(=O)c1c(O)nc2cccc(C)c2c1O` registered an IC50 above 1000 µM.

Regarding `CCCOC(=O)c1c(O)nc2cc(Cl)ccc2c1O`, the IC50 in experiment [1] was above 100 µM.

As to `CCOC(=O)c1c(O)nc2ccc(Cl)cc2c1O`, the IC50 in experiment [1] is above 100 µM.

Consider `O=C(OCCCc1cccc(O)c1)c1c(O)nc2cc(Cl)ccc2c1O`, for which the IC50 in experiment [1] is 2.64 µM.

As to `CCOC(=O)c1c(O)c2ccc([N+](=O)[O-])cc2[nH]c1=O`, the IC50 in experiment [1] is 25.4 µM.

`O=C(OCCc1ccc(O)cc1)c1c(O)nc2cc(Cl)ccc2c1O`: the IC50 in experiment [1] was determined as 2.93 µM. This IC50 lies about 8.7-fold lower than the previous one.

Compound `CON(C)C(=O)c1c(O)nc2cc(Cl)ccc2c1O` had an IC50 in experiment [1] of 47.1 µM. This IC50 lies about 16-fold higher than the previous one.

As to `O=C(Cc1ccccc1)c1c(O)c2ccc(Cl)cc2[nH]c1=O`, the ED50 in experiment [2] amounted to 31.6 mg/kg. In experiment [1], this compound registered an IC50 of 0.93 µM. This compound also came in with a Kb in experiment [3] of 3.92 µM.

The compound `CCOC(=O)c1c(O)nc2cc(C(F)(F)F)ccc2c1O` registered an IC50 in experiment [1] of 12.3 µM. This lies in the double-digit micromolar range.

In experiment [1], `O=C(Cc1cccs1)c1c(O)nc2cc(Cl)ccc2c1O` came in with an IC50 of 1.07 µM.

In experiment [1], `C=CCOC(=O)c1c(O)c2ccc(Cl)cc2[nH]c1=O` had an IC50 of 6.42 µM.

In experiment [1], `CN(Cc1ccccc1)C(=O)c1c(O)nc2cc(Cl)ccc2c1O` came in with an IC50 above 100 µM.

In experiment [1], `O=C(c1ccsc1)c1c(O)nc2cc(Cl)ccc2c1O` showed an IC50 of 1.97 µM.

With `O=C1Nc2cc(Cl)ccc2C(=O)C1C(=O)c1ccccc1` (stereo not drawn), the IC50 in experiment [1] stood at 3.16 µM.

As to `O=C(OCc1cccc(O)c1)c1c(O)nc2cc(Cl)ccc2c1O`, the IC50 in experiment [1] was determined as 6.13 µM. This IC50 is about 1.9-fold higher than that of the compound before.

`O=C(NCCc1ccc(O)cc1)c1c(O)nc2cc(Cl)ccc2c1O`: the IC50 in experiment [1] is above 100 µM.

Turning to `COc1cccc(C#CCOC(=O)c2c(O)nc3cc(Cl)ccc3c2O)c1`, the IC50 in experiment [1] was determined as 0.27 µM.

On to `CCOC(=O)c1c(O)nc2cc(C#N)ccc2c1O`, for which, in experiment [1], the IC50 amounted to 26 µM.

In turn, `CCOC(=O)c1c(O)nc2ccccc2c1O` returned an IC50 in experiment [1] above 100 µM.

In turn, `O=C1CC(=O)c2ccc(Cl)cc2N1` showed an IC50 in experiment [1] above 100 µM.

For `CCOC(=O)c1c(O)nc2c(C)cccc2c1O`, the IC50 in experiment [1] is above 100 µM.

The compound `O=C(SCCc1ccccc1)c1c(O)nc2cc(Cl)ccc2c1O` yielded an IC50 in experiment [1] above 10 µM.

Consider `O=C(NOCc1ccccc1)c1c(O)nc2cc(Cl)ccc2c1O`, for which the IC50 in experiment [1] was above 100 µM.

In experiment [1], `NC(=O)c1c(O)nc2cc(Cl)ccc2c1O` displayed an IC50 above 100 µM.

Compound `O=C(OCCc1c[nH]c2ccccc12)c1c(O)nc2cc(Cl)ccc2c1O` returned an IC50 in experiment [1] of 0.43 µM. That is a sub-micromolar value.

Compound `O=C(c1c(O)nc2cc(Cl)ccc2c1O)N(O)CCc1ccccc1` showed an IC50 in experiment [1] of 9.3 µM.

Take `COC(=O)C1C(=O)Nc2cc(Cl)ccc2S1(=O)=O` (stereo not drawn): the IC50 in experiment [1] came to 13.6 µM.

The compound `C#CCOC(=O)c1c(O)nc2cc(Cl)ccc2c1O` came in with an IC50 in experiment [1] of 9 µM.

In experiment [1], `CC(=O)c1c(O)nc2cc(Cl)ccc2c1O` displayed a concentration for half-maximal inhibition (IC50) above 100 µM.

As for `O=C(c1c(O)nc2cc(Cl)ccc2c1O)C1CCCCC1`, the IC50 in experiment [1] is above 100 µM.

Consider `O=C(c1ccco1)c1c(O)nc2cc(Cl)ccc2c1O`, for which the half-inhibitory concentration (IC50) in experiment [1] was found to be 2.39 µM.

Consider `O=C(OCCc1cccs1)c1c(O)nc2cc(Cl)ccc2c1O`, for which, in experiment [1], the IC50 worked out at 3 µM.

`O=C(c1cccnc1)c1c(O)nc2cc(Cl)ccc2c1O` came in with an IC50 in experiment [1] of 6.85 µM.

On to `O=C(CCc1ccccc1)c1c(O)nc2cc(Cl)ccc2c1O`, for which the IC50 in experiment [1] was above 100 µM.

With `O=C1CS(=O)(=O)c2ccc(Cl)cc2N1`, the IC50 in experiment [1] was above 100 µM.
